Reference: article PMC10825549 (JID Innovations, 2023)
Several values for one entry are separate records, joined by “and”; a condition that tells them apart may be missing. Identical values can stand only once. Entries after “also recorded” stand apart in the source; their conditions may differ.

Columns and labels:
TXK = TXK (Homo sapiens, UniProt P42681); experiment: IC50 for kinases of potential cross-over; type: biochemical
Jak2/TYK2 = experiment: Inhibition of IL-12-induced STAT phosphorylation in PBMCs; type: cell-based, human
How it was run: (§1)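 Ficoll-isolated human PBMCs, cryopreserved, thawed into RPMI/10% heat-inactivated FBS assay medium, 200,000 cells/well. Serially diluted test compound (final 20 μM to 2 × 10−6 μM) or 0.1% DMSO vehicle preincubated 1 h at 37 °C. Cytokine then added for 5–10 min, followed by 30 min shaking at 4 °C and lysis. Phospho-STAT5/STAT4 by MSD immunoassay, phospho-STAT1 by ELISA. IC50 reported as mean ± SD.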

minipig = experiment: 28-day minipig repeat exposure study: toxicology; type: in vivo; conditions: topical solution daily for 28 days, 0, 40, 80 and 160 mg/day
How it was run: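 GLP repeat-dose dermal study in minipigs. Topical solution given daily for 28 days at 0, 40, 80 and 160 mg/day. Left on skin 20–22 h each day, then the site was wiped clean with a moist towel. Dermal tolerability and toxicokinetics assessed.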

[1] = test system: participants with atopic dermatitis; experiment: Phase 2a study ATI-1777-AD-201: safety; type: in vivo, human
How it was run: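 Adults with moderate/severe AD applied 2% solution or vehicle twice daily for 4 weeks. TEAEs: onset on/after first dose and before last dose […], counted once per preferred term and system organ class. Also assessed serious AEs, labs, vital signs, physical exams, 12-lead ECG. Full analysis set; safety reviewed every 4 weeks.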

[2] = Metabolic stability in liver microsomes; type: in vitro ADME; conditions: monkey
How it was run: (§2)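 Test compound from 1 mM DMSO solution preincubated 5 min with dog, human, monkey, rat or minipig liver microsomes. NADPH (10 mM) then added. Reactions stopped at 0, 5, 15 and 30 min with 0.05% formic acid in acetonitrile containing loperamide internal standard. Supernatants analysed by LC-MS/MS; n = 1 per microsome species.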

CYP3A4 = CYP3A4 (Homo sapiens, UniProt P08684); experiment: Cytochrome P450 phenotyping; type: in vitro ADME; conditions: recombinant human CYP3A4; with NADPH; 30 minutes; n = 1
How it was run: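 Recombinant human CYP3A4 was prepared at 100 nM, and a 2 μM dosing solution of test compound in DMSO was added on ice. After prewarming, 8 mM NADPH solution or blank buffer was added for 30 minutes. Acetonitrile with internal standard stopped the reaction. The plate was shaken and centrifuged, and the supernatant was analysed by LC-MS/MS; n = 1.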

Jak1/2 = experiment: Inhibition of IFN-γ-induced STAT phosphorylation in PBMCs; type: cell-based; conditions: Homo sapiens, PBMC, read-out: IC50 Mean ± SD
How it was run: as §1

Jak2 = Jak2 (Homo sapiens, UniProt O60674); experiment: Inhibition of catalytic domain activity, Jak2; type: biochemical
How it was run: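 Z′-LYTE biochemical kinase assay run by the vendor per manufacturer's protocol. Each kinase plate carried 0%/100% phosphorylation and 0%/100% inhibition controls. Development-reaction and compound-fluorescence interference controls at each compound concentration. n = 1 per kinase.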

[3] = Metabolic stability in liver microsomes; type: in vitro ADME; conditions: rat
How it was run: as §2

MARK1 = MARK1 (Homo sapiens, UniProt Q9P0L2); experiment: IC50 for kinases of potential cross-over; type: biochemical
Jak1/3 = experiment: Inhibition of IL-2-induced STAT phosphorylation in PBMCs; type: cell-based, human
How it was run: as §1

[4] = 7-day minipig study: plasma pharmacokinetics; type: in vivo
[5] = Homo sapiens, PBMC, read-out: IC50 Mean ± SD
[6] = TEAE, full analysis set, n = 23
[7] = male, plasma, topical, 160 mg/day

CYP3A4, sequence (P08684 whole entry): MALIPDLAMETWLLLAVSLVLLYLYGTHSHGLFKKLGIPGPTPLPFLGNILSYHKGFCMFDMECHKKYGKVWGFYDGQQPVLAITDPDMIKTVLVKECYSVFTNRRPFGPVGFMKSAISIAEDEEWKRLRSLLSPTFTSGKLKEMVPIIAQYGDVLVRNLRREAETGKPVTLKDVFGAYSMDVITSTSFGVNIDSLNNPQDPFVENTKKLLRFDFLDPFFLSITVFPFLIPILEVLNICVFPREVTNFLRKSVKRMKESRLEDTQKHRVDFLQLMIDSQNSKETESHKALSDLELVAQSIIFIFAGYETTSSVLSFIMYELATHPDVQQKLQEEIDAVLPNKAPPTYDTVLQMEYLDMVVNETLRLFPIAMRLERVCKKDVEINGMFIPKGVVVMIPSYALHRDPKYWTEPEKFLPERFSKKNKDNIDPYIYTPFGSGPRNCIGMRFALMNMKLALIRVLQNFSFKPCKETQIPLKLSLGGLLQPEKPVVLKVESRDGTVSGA
TXK, sequence (P42681 whole entry): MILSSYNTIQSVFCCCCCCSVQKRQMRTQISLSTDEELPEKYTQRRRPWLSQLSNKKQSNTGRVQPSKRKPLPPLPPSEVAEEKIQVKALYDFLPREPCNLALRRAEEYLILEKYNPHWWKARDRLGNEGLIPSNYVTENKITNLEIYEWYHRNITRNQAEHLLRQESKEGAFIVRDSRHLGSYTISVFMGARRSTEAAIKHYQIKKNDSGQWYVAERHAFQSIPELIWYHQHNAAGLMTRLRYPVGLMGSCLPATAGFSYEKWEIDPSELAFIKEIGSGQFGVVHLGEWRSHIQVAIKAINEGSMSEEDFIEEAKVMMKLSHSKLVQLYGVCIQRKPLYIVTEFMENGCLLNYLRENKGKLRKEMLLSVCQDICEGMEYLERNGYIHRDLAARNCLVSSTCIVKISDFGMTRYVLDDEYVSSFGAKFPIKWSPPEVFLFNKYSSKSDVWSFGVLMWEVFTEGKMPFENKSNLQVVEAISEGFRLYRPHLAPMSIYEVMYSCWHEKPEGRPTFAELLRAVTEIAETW
MARK1, sequence (Q9P0L2 whole entry): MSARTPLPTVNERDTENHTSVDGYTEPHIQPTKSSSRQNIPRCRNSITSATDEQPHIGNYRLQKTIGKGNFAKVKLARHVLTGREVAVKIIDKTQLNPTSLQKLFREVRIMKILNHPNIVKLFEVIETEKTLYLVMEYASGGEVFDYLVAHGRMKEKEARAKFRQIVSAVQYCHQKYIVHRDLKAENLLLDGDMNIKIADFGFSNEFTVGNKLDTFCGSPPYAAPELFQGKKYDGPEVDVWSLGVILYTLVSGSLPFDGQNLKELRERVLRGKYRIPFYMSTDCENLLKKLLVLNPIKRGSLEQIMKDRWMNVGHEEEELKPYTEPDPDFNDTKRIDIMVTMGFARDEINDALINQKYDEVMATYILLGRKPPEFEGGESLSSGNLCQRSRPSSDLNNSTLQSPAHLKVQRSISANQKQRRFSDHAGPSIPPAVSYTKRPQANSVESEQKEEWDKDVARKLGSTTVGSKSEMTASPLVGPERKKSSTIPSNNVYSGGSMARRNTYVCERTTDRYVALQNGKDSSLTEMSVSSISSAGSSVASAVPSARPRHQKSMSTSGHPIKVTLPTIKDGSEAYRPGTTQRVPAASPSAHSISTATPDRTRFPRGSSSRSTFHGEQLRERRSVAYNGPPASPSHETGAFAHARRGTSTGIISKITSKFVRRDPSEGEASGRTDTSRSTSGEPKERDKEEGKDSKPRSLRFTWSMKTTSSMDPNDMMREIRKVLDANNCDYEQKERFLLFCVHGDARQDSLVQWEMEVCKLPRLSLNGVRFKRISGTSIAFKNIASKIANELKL
Jak2, sequence (O60674 849-1124 limits assumed): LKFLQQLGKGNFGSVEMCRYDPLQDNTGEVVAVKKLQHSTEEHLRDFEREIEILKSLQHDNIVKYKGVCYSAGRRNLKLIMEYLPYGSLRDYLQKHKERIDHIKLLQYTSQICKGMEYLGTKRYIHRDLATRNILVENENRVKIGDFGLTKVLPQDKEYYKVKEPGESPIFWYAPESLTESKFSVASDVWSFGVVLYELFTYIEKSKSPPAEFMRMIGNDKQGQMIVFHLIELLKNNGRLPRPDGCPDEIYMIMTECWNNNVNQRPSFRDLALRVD

## CCOC(=O)c1cnc2[nH]ccc2c1N[C@@H]1CCCN(C(=O)CC#N)C1 [ATI-1777, ethyl (R)-4-((1-(2-cyanoacetyl)piperidin-3-yl)amino)-1H-pyrrolo[2,3-b]pyridine-5-carboxylate]
TXK
  IC50: 351 nM
TXK; TXK vs Jak1 (= 1)
  Fold Selectivity: 234 fold
Jak2/TYK2; [5]
  IC50: 898 ± 178 nM
Jak2/TYK2; IL-12, Jak2/TYK2 vs Jak1/3
  Fold Jak1/3: 47.3 fold
minipig
  ATI-1777–related effects / adverse effects: No ATI-1777–related effects were noted at any dose; also recorded: did not present any adverse effects
[1]; 2% topical solution twice daily, 4 weeks
  deaths, serious adverse events, TEAEs of special interest: No deaths or serious adverse events were reported; also recorded: No deaths or treatment-emergent AEs (TEAEs) of special interest; also recorded: No deaths or serious AEs were reported
[1]; 2% topical solution twice daily, 4 weeks, n = 23
  AEs reported, proportion of participants: 39.1%
[1]; TEAE, PT, n = 23
  Acrochordon, Number of Events: 1
  Acrochordon, Number of Subjects: 1 (4.3) n (%)
  Amylase increased, Number of Events: 1
  Amylase increased, Number of Subjects: 1 (4.3) n (%)
  Application site irritation, Number of Events: 0
  Application site irritation, Number of Subjects: 0 n (%)
  Application site pruritus, Number of Events: 1
  Application site pruritus, Number of Subjects: 1 (4.3) n (%)
  Atrial fibrillation, Number of Events: 1
  Atrial fibrillation, Number of Subjects: 1 (4.3) n (%)
  Blood CPK increased, Number of Events: 2
  Blood CPK increased, Number of Subjects: 2 n (%) and 2 (8.7) n (%)
  COVID-19, Number of Events: 0
  COVID-19, Number of Subjects: 0 n (%)
  Candida infection, Number of Events: 1
  Candida infection, Number of Subjects: 1 (4.3) n (%)
  Dizziness, Number of Events: 1
  Dizziness, Number of Subjects: 1 (4.3) n (%)
  Folliculitis, Number of Events: 1
  Folliculitis, Number of Subjects: 1 (4.3) n (%)
  Food poisoning, Number of Events: 1
  Food poisoning, Number of Subjects: 1 (4.3) n (%)
  Headache, Number of Events: 2
  Headache, Number of Subjects: 2 n (%) and 2 (8.7) n (%)
  Lipase increased, Number of Events: 1
  Lipase increased, Number of Subjects: 1 (4.3)1 n (%)
  Oropharyngeal pain, Number of Events: 0
  Oropharyngeal pain, Number of Subjects: 0 n (%)
  Pharyngitis streptococcal, Number of Events: 0
  Pharyngitis streptococcal, Number of Subjects: 0 n (%)
  Rash, Number of Events: 0
  Rash, Number of Subjects: 0 n (%)
  SARS-CoV-2 test positive, Number of Events: 0
  SARS-CoV-2 test positive, Number of Subjects: 0 n (%)
  Sinus congestion, Number of Events: 0
  Sinus congestion, Number of Subjects: 0 n (%)
  Skin fragility, Number of Events: 0
  Skin fragility, Number of Subjects: 0 n (%)
  Somnolence, Number of Events: 0
  Somnolence, Number of Subjects: 0 n (%)
  Tinea infection, Number of Events: 1
  Tinea infection, Number of Subjects: 1 (4.3) n (%)
  Transaminases increased, Number of Events: 1
  Transaminases increased, Number of Subjects: 1 (4.3) n (%)
  Urinary tract infection, Number of Events: 1
  Urinary tract infection, Number of Subjects: 1 n (%) and 1 (4.3) n (%)
[1]; TEAE, SOC, n = 23
  Cardiac disorders, Number of Events: 1
  Cardiac disorders, Number of Subjects: 1 (4.3) n (%)
  Gastrointestinal disorders, Number of Events: 1
  Gastrointestinal disorders, Number of Subjects: 1 (4.3) n (%)
  General disorders and administration site conditions, Number of Events: 1
  General disorders and administration site conditions, Number of Subjects: 1 (4.3) n (%)
  Infections and infestations, Number of Events: 4
  Infections and infestations, Number of Subjects: 3 (13.0) n (%)
  Investigations, Number of Events: 5
  Investigations, Number of Subjects: 3 (13.0) n (%)
  Neoplasms benign, malignant, and unspecified (including cysts and polyps), Number of Events: 1
  Neoplasms benign, malignant, and unspecified (including cysts and polyps), Number of Subjects: 1 (4.3) n (%)
  Nervous system disorders, Number of Events: 3
  Nervous system disorders, Number of Subjects: 3 (13.0) n (%)
  Respiratory, thoracic, and mediastinal disorders, Number of Events: 0
  Respiratory, thoracic, and mediastinal disorders, Number of Subjects: 0 n (%)
  Skin and subcutaneous tissue disorders, Number of Events: 0
  Skin and subcutaneous tissue disorders, Number of Subjects: 0 n (%)
[1]; [6]
  Any AE, Number of Events: 16
  Any AE, Number of Subjects: 9 (39.1) n (%)
[1]; n = 23
  participants who discontinued study participation owing to TEAEs: No participants
[1]; one related TEAE in the group
  TEAE related to study treatment: mild application site pruritus
[2]
  CLint scaled: 939 mL/min/kg
  microsomal CLint: 264 µL/min/mg
[2]; T1/2, Study 1, n = 1
  half-life: 2.16 min
[2]; T1/2, Study 2, n = 1
  half-life: 5 min
CYP3A4
  Percentage Remaining: 0.56%
Jak1/2
  IC50: 97 ± 34 nM
Jak2
  IC50: 7.1 nM
[3]
  CLint scaled: 370 mL/min/kg
  microsomal CLint: 52 µL/min/mg
[3]; T1/2, Study 1, n = 1
  half-life: 6.7 min
[3]; T1/2, Study 2, n = 1
  half-life: 27 min
MARK1
  IC50: 1250 nM
MARK1; MARK1 vs Jak1 (= 1)
  Fold Selectivity: 833 fold
Jak1/3; [5]
  IC50: 19 ± 6 nM
Jak1/3; IL-2, Jak1/3 (reference)
  Fold Jak1/3: 1.0 fold
[4]; 2% solution, 7 consecutive days, LLOQ = 0.5 ng/ml, at most time points
  systemic exposure: unquantifiable
[4]; [7]
  concentration at 0 h: 0 ng/mL
  concentration at 1 h: 0 ng/mL
  concentration at 2 h: 0.387 ng/mL
  concentration at 4 h: 0.221 ng/mL
  concentration at 8 h: 0.391 ng/mL
  concentration at 12 h: 0 ng/mL
  concentration at 24 h: 0 ng/mL
